Here are results for one compound from paper PMC3361572 (Chemistry & biology, 2012).

“Also recorded” adds a separate entry of the source.

Assay [1] has as its target T1, FAAH (Rattus norvegicus, UniProt P97612).
T1 sequence (P97612 1-579): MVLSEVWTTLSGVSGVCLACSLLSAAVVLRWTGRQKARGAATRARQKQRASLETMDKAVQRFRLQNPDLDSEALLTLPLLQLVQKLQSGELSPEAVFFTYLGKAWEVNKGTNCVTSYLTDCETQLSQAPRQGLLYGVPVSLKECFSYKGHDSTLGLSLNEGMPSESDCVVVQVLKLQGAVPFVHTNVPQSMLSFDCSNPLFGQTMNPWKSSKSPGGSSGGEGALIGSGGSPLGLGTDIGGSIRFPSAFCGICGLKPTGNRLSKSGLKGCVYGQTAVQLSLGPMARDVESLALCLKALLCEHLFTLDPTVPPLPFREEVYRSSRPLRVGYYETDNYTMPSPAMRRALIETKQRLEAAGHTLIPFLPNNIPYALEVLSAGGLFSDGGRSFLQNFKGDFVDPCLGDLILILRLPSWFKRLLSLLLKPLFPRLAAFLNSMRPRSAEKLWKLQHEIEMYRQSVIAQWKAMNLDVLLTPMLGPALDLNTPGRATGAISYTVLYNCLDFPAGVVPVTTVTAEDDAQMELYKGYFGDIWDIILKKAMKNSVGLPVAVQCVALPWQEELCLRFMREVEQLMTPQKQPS
Briefly: competitive ABPP, rat brain membrane proteome. Type of assay: biochemical. A digest of the protocol: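 Rat brain proteome pre-treated with test compound, then labelled with the serine hydrolase-directed fluorophosphonate-rhodamine (FP-Rh) activity-based probe. Proteins separated by SDS-PAGE and detected by in-gel fluorescence scanning. Inhibition scored as loss of FP-Rh labelling of the FAAH band. IC50 calculated from the gel-based ABPP data.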

A further assay deals with T2, hMAGL (Homo sapiens, UniProt Q99685).
T2 sequence (Q99685 1-303): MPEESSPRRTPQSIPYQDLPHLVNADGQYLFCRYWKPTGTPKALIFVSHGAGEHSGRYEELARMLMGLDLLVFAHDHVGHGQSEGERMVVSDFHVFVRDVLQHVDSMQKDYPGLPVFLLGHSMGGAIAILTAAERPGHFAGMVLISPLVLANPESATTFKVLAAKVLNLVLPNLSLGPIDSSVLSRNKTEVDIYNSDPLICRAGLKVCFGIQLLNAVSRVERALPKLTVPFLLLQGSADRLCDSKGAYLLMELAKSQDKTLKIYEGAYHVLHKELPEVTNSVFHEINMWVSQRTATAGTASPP
Briefly: competitive ABPP, proteomes of transiently transfected HEK293T cells. The class given is biochemical. The conditions noted are these: read-out: IC50 (95% CI), human MAGL, transfected HEK293T cell proteome.

The next assay addresses T3, hFAAH (Homo sapiens, UniProt O00519).
T3 sequence (O00519 1-579): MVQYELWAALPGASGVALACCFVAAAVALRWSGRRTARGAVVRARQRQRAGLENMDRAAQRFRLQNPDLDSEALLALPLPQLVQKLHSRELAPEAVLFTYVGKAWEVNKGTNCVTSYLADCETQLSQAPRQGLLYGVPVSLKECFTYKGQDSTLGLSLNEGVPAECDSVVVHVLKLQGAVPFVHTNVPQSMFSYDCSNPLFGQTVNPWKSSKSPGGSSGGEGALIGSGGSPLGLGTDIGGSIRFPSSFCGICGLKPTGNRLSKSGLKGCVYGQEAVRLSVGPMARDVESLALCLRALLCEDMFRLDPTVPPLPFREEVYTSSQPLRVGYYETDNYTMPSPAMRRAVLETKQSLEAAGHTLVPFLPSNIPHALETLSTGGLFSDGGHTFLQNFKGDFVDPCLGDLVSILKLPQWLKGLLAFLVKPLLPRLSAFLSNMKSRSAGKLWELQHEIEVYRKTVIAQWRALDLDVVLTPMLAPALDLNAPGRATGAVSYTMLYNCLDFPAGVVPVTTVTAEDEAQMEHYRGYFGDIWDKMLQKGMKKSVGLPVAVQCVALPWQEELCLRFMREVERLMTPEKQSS
Kind of assay: substrate hydrolysis assay. The class given is biochemical.

Assay [2] deals with T4, MAGL (Mus musculus, UniProt O35678).
T4 sequence (O35678 1-303): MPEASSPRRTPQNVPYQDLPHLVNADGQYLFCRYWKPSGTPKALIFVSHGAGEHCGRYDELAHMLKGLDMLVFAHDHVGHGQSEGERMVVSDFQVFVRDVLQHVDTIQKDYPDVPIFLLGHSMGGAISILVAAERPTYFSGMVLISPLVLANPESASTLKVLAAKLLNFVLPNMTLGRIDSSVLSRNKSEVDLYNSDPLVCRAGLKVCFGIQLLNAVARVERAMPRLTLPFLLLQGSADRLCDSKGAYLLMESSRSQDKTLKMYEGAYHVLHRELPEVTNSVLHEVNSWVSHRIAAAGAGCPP
Kind of assay: 2-AG substrate assay in mouse brain proteomes. Type of assay: biochemical.

Assay [3] has as its target T4, MAGL. Briefly: competitive ABPP of brain from inhibitor-treated mice. The class given is in vivo. To be noted: for blockade of MAGL activity in brain: C57Bl/6 mice, 4 h.
In assay [4] the test system is carboxylesterase (CES) enzymes. Briefly: gel-based ABPP of liver, lung and spleen from inhibitor-treated mice. Type of assay: in vivo, mouse.
The target in assay [5] is T1, FAAH. Briefly: brain AEA hydrolytic activity from KML29-treated rats. The class given is in vivo. The conditions noted are these: 1–40 mg kg^−1 i.p., 4 h. A digest of the protocol:
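Wistar rats received the test compound i.p. (1–40 mg kg−1 in saline:emulphor:ethanol 18:1:1) or vehicle and were killed after 4 h. Brain MAGL and FAAH activities were measured as hydrolysis of 2-AG and AEA, respectively. Means ± SEM, n = 3 rats/group, compared with vehicle-treated rats.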

Assay [6] relates to other rat brain serine hydrolases. Kind of assay: competitive ABPP, rat brain proteome, other serine hydrolases. The class given is biochemical. A digest of the protocol: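 Rat brain proteome was preincubated with test compound, then labelled with the serine hydrolase-directed probe FP-rhodamine. Proteins were separated by SDS-PAGE and scanned by in-gel fluorescence. Inhibition of individual serine hydrolases was scored as reduced probe labelling.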

For `O=C(OC(C(F)(F)F)C(F)(F)F)N1CCC(C(O)(c2ccc3c(c2)OCO3)c2ccc3c(c2)OCO3)CC1` [KML29], on FAAH [1] (rat brain proteome), the “FAAH inhibition / cross-reactivity (gel-based ABPP)” value is “no detectable cross-reactivity; also recorded: No inhibition of FAAH was detected”. Further, the IC50 is more than 50000 nM at FAAH [1] (read-out: IC50 (95% CI), rat FAAH, competitive ABPP, rat brain membrane proteome) and 5.9 nM at hMAGL. On hFAAH, the “AEA hydrolysis by hFAAH” value is listed as “undiminished AEA hydrolysis up to 50 μM”. Also, at MAGL [2], the “inhibition of 2-AG hydrolysis” value was “potent inhibitor of 2-AG hydrolysis”. Further, the “blockade of MAGL activity in brain” value at MAGL [3] (5 mg kg^−1 p.o.) is recorded as “partial inhibition”; on MAGL [3] (20 mg kg^−1 p.o.) it was “maximal inhibition”. In addition, the “time until which brain MAGL inhibition was sustained” value on MAGL [3] (mice, single oral dose 20 mg kg^−1) was 12 to 24 h. Also, the “time post-administration of maximal inhibition of brain MAGL” value on MAGL [3] (mice, single oral dose 20 mg kg^−1, earliest time point tested) was not above 1 h. The “CES inhibition in peripheral tissues, chronic dosing” value in assay [4] (40 mg kg^−1 p.o., six days) is given as “minimal cross-reactivity with CES enzymes”. Also, the “doses at which CES cross-reactivity (single ~70 kDa enzyme) was detected” value in assay [4] (p.o., 4 h, peripheral tissues) was 20 to 40 mg/kg. Also, the “brain AEA hydrolytic activity” value on FAAH [5] is “not affected at any dose”. Further, in assay [6], the “additional off-target reactivity with other rat brain serine hydrolases” value is reported as “did not detect any additional off-target reactivity”.

The term IC50 denotes the concentration needed to halve the response being measured.
